According to ChEMBL document CHEMBL1128400, “Synthesis of some 2-aryl-1,2,4-triazolo[1,5-c][1,3]benzoxazin-5-ones as tools to define the essential pharmacophoric descriptors of a benzodiazepine receptor ligand” (J Med Chem, 1995):

Tests used:
[1] = Binding affinity at bovine Benzodiazepine receptor by [3H]flunitrazepam displacement.
Procedure, shortened: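 [3H]flunitrazepam displacement; IC50 from log-probit plots, converted to Ki. Run for compounds giving enough inhibition in a 10 μM screen.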

[2] = target: T1, GABA-A receptor; anion channel (Bos taurus) (UniProt P10063+P08220+P20237+P08219+P10064+P22300); experiment: GABA ratio (where GABA ratio = IC50 (compound) / IC50 (compound + 10 uM GABA)).; format: protein-complex assay
Procedure, shortened: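 Ratio of IC50 for [3H]flunitrazepam displacement measured without GABA to IC50 measured with 10 μM GABA. Used as a rough in vitro gauge of intrinsic activity. Five independent experiments.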

[3] = target: T1, GABA-A receptor; anion channel (Bos taurus); experiment: Inhibition of [3H]flunitrazepam binding to GABA-A benzodiazepine receptor of bovine brain membranes at 10e-5 M; format: cell membranes
Procedure, shortened: (§1)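 Percent inhibition of [3H]flunitrazepam binding, with test compound at 10 μM. Ethanol used as solvent in one case.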

[4] = target: T1, GABA-A receptor; anion channel (Bos taurus); experiment: Percentage inhibition of [3H]flunitrazepam binding to GABA-A benzodiazepine receptor of bovine brain membranes; format: cell membranes; settings: concentration not given here; procedure, shortened: as §1
[5] = target: T1, GABA-A receptor; anion channel (Bos taurus); experiment: inhibition of [3H]flunitrazepam binding to GABA-A benzodiazepine receptor of bovine brain membranes; format: cell membranes; settings: concentration not given here

Structure (SMILES) | Ki [1] [nM] | GR [2] | inhibition [3] [%] | inhibition [4] [%] | inhibition [5] [%]
O=c1oc2ccc(Cl)cc2c2nc(-c3ccco3)nn12 | 62.3 | 0.9 |  |  | 
COc1ccc(-c2nc3c4cc(Cl)ccc4oc(=O)n3n2)cc1 | 72.8 | 0.5 |  |  | 
O=c1oc2ccc(Cl)cc2c2nc(-c3cccs3)nn12 | 100 | 0.8 |  |  | 
O=c1oc2ccccc2c2nc(-c3ccco3)nn12 | 27.9 | 0.84 |  |  | 
O=c1oc2ccccc2c2nc(-c3ccccc3)nn12 | 132 | 0.98 |  |  | 
O=c1oc2ccccc2c2nc(-c3cccs3)nn12 | 32.1 | 0.98 |  |  | 
Cc1ccc2oc(=O)n3nc(-c4ccccc4F)nc3c2c1 | 44.8 | 0.84 |  |  | 
COc1ccc2c(c1)oc(=O)n1nc(-c3ccccc3F)nc21 |  |  | 45 |  | 
O=c1oc2ccccc2c2nc(-c3ccc(Cl)cc3)nn12 |  |  |  | 0 | 
CCOC(=O)c1nc2c3cc(Cl)ccc3oc(=O)n2n1 | 125 | 1.2 |  |  | 
O=c1oc2ccc(Cl)cc2c2nc(-c3cccc(F)c3F)nn12 | 11.8 | 1.11 |  |  | 
O=c1oc2ccc(Cl)cc2c2nc(-c3c(F)cccc3F)nn12 | 42.2 | 0.76 |  |  | 
O=c1oc2cc(Cl)ccc2c2nc(-c3ccccc3F)nn12 |  |  |  |  | 47
O=c1oc2ccc(Cl)cc2c2nc(-c3ccccc3F)nn12 | 5.2 | 0.9 |  |  | 
O=c1oc2ccc(Cl)cc2c2nc(-c3ccc(Cl)cc3)nn12 |  |  |  |  | 3
O=c1oc2ccc(Cl)cc2c2nc(-c3ccoc3)nn12 | 105 | 0.8 |  |  | 
O=c1oc2ccccc2c2nc(-c3ccccc3F)nn12 | 15.3 | 0.95 |  |  | 
O=c1oc2ccc(Cl)cc2c2nc(-c3ccccc3)nn12 | 568 | 0.78 |  |  | 
CCOC(=O)c1nc2c3ccccc3oc(=O)n2n1 | 120 | 0.81 |  |  | 
COc1ccc(-c2nc3c4ccccc4oc(=O)n3n2)cc1 | 300 | 1.31 |  |  | 
COc1ccc2oc(=O)n3nc(-c4ccccc4F)nc3c2c1 | 43.7 | 1.13 |  |  | 
O=c1oc2ccc(Cl)cc2c2nc(-c3ccsc3)nn12 | 211 | 1.02 |  |  | 
